# Test results from ChEMBL document CHEMBL5247575 (J Med Chem, 2018).
# Test system: Pseudomonas aeruginosa
# Assay: Synergistic antibacterial activity against Pseudomonas aeruginosa 776 assessed as meropenem MIC at 4 ug/ml by broth microdilution method
# Format: functional
# Conditions: dose 4 µg/ml
row,Structure (SMILES),MIC
1,O=C(NNC(=O)[C@@H]1CC[C@@H]2CN1C(=O)N2OS(=O)(=O)O)[C@@H]1CCNC1,16 µg/mL

# Test system: Escherichia coli
# Assay: Synergistic antibacterial activity against Escherichia coli DH10B transfected with pBR322-catI-KPC-2 assessed as cefepime MIC at 8 ug/ml by broth microdilution method
# Format: functional
# Conditions: dose 8 µg/ml
# Summary of the method: (§1)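 Broth microdilution per CLSI guidelines, using custom frozen panels. […] Each partner drug was also tested alone. MICs were run in triplicate and the modal value is reported.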
row,Structure (SMILES),MIC
1,O=C(NNC(=O)[C@@H]1CC[C@@H]2CN1C(=O)N2OS(=O)(=O)O)[C@@H]1CCNC1,≤ 0.12 µg/mL

# Test system: Klebsiella pneumoniae
# Assay: Synergistic antibacterial activity against Klebsiella pneumoniae CAV 1636 producing OXA-181 assessed as meropenem MIC at 8 ug/ml by broth microdilution method
# Format: functional
# Conditions: dose 8 µg/ml
row,Structure (SMILES),MIC
1,O=C(NNC(=O)[C@@H]1CC[C@@H]2CN1C(=O)N2OS(=O)(=O)O)[C@@H]1CCNC1,≤ 0.12 µg/mL

# Test system: Klebsiella pneumoniae
# Assay: Synergistic antibacterial activity against Klebsiella pneumoniae 977/1916 producing KPC-3 assessed as cefepime MIC at 4 ug/ml by broth microdilution method
# Format: functional
# Conditions: dose 4 µg/ml
row,Structure (SMILES),MIC
1,O=C(NNC(=O)[C@@H]1CC[C@@H]2CN1C(=O)N2OS(=O)(=O)O)[C@@H]1CCNC1,≤ 0.12 µg/mL

# Test system: Klebsiella pneumoniae
# Assay: Synergistic antibacterial activity against Klebsiella pneumoniae 776/1742 producing KPC-2 assessed as cefepime MIC at 4 ug/ml by broth microdilution method
# Format: functional
# Conditions: dose 4 µg/ml
row,Structure (SMILES),MIC
1,O=C(NNC(=O)[C@@H]1CC[C@@H]2CN1C(=O)N2OS(=O)(=O)O)[C@@H]1CCNC1,≤ 0.12 µg/mL

# Test system: Acinetobacter baumannii
# Assay: Synergistic antibacterial activity against Acinetobacter baumannii PR323 producing OXA-24/40 assessed as cefepime MIC at 8 ug/ml by broth microdilution method
# Format: functional
# Conditions: dose 8 µg/ml
row,Structure (SMILES),MIC
1,O=C(NNC(=O)[C@@H]1CC[C@@H]2CN1C(=O)N2OS(=O)(=O)O)[C@@H]1CCNC1,8 µg/mL

# Test system: Pseudomonas aeruginosa
# Assay: Synergistic antibacterial activity against Pseudomonas aeruginosa CL232 assessed as cefepime MIC at 8 ug/ml by broth microdilution method
# Format: functional
# Conditions: dose 8 µg/ml
row,Structure (SMILES),MIC
1,O=C(NNC(=O)[C@@H]1CC[C@@H]2CN1C(=O)N2OS(=O)(=O)O)[C@@H]1CCNC1,4 µg/mL

# Test system: Klebsiella pneumoniae
# Assay: Synergistic antibacterial activity against Klebsiella pneumoniae 1398/2291 producing KPC-3 assessed as cefepime MIC at 4 ug/ml by broth microdilution method
# Format: functional
# Conditions: dose 4 µg/ml
# Summary of the method: as §1
row,Structure (SMILES),MIC
1,O=C(NNC(=O)[C@@H]1CC[C@@H]2CN1C(=O)N2OS(=O)(=O)O)[C@@H]1CCNC1,≤ 0.12 µg/mL

# Target: not listed separately
# Assay: Binding affinity to bacteria ADC-7 assessed as dissociation constant
# Conditions: not given
row,Structure (SMILES),Kd
1,O=C(NNC(=O)[C@@H]1CC[C@@H]2CN1C(=O)N2OS(=O)(=O)O)[C@@H]1CCNC1,0.029 µM

# Test system: Escherichia coli
# Assay: Synergistic antibacterial activity against Escherichia coli DH10B transfected with pBR322-catI-KPC-2 assessed as meropenem MIC at 8 ug/ml by broth microdilution method
# Format: functional
# Conditions: dose 8 µg/ml
# Summary of the method: as §1
row,Structure (SMILES),MIC
1,O=C(NNC(=O)[C@@H]1CC[C@@H]2CN1C(=O)N2OS(=O)(=O)O)[C@@H]1CCNC1,≤ 0.12 µg/mL

# Test system: Acinetobacter baumannii
# Assay: Synergistic antibacterial activity against ADC deleted Acinetobacter baumannii transfected with pWH1266 OXA-23 assessed as cefepime MIC at 8 ug/ml by broth microdilution method
# Format: functional
# Conditions: dose 8 µg/ml
row,Structure (SMILES),MIC
1,O=C(NNC(=O)[C@@H]1CC[C@@H]2CN1C(=O)N2OS(=O)(=O)O)[C@@H]1CCNC1,16 µg/mL

# Test system: Klebsiella pneumoniae
# Assay: Synergistic antibacterial activity against Klebsiella pneumoniae 1315/2198 producing KPC-3 assessed as cefepime MIC at 8 ug/ml by broth microdilution method
# Format: functional
# Conditions: dose 8 µg/ml
# Summary of the method: as §1
row,Structure (SMILES),MIC
1,O=C(NNC(=O)[C@@H]1CC[C@@H]2CN1C(=O)N2OS(=O)(=O)O)[C@@H]1CCNC1,≤ 0.12 µg/mL

# Test system: Escherichia coli
# Assay: Synergistic antibacterial activity against Escherichia coli DH10B transfected with pBC SK (-) KPC-2 assessed as cefepime MIC at 8 ug/ml by broth microdilution method
# Format: functional
# Conditions: dose 8 µg/ml
row,Structure (SMILES),MIC
1,O=C(NNC(=O)[C@@H]1CC[C@@H]2CN1C(=O)N2OS(=O)(=O)O)[C@@H]1CCNC1,≤ 0.12 µg/mL

# Test system: Klebsiella pneumoniae
# Assay: Synergistic antibacterial activity against Klebsiella pneumoniae jefferson 1775 producing OXA-48 assessed as cefepime MIC at 8 ug/ml by broth microdilution method
# Format: functional
# Conditions: dose 8 µg/ml
row,Structure (SMILES),MIC
1,O=C(NNC(=O)[C@@H]1CC[C@@H]2CN1C(=O)N2OS(=O)(=O)O)[C@@H]1CCNC1,≤ 0.12 µg/mL

# Test system: Pseudomonas aeruginosa
# Assay: Synergistic antibacterial activity against Pseudomonas aeruginosa 795 assessed as cefepime MIC at 8 ug/ml by broth microdilution method
# Format: functional
# Conditions: dose 8 µg/ml
row,Structure (SMILES),MIC
1,O=C(NNC(=O)[C@@H]1CC[C@@H]2CN1C(=O)N2OS(=O)(=O)O)[C@@H]1CCNC1,≤ 0.12 µg/mL

# Test system: Acinetobacter baumannii
# Assay: Synergistic antibacterial activity against Acinetobacter baumannii PR323 producing OXA-24/40 assessed as meropenem MIC at 8 ug/ml by broth microdilution method
# Format: functional
# Conditions: dose 8 µg/ml
row,Structure (SMILES),MIC
1,O=C(NNC(=O)[C@@H]1CC[C@@H]2CN1C(=O)N2OS(=O)(=O)O)[C@@H]1CCNC1,> 16 µg/mL

# Test system: Klebsiella pneumoniae
# Assay: Synergistic antibacterial activity against Klebsiella pneumoniae 1398/2291 producing KPC-3 assessed as meropenem MIC at 8 ug/ml by broth microdilution method
# Format: functional
# Conditions: dose 8 µg/ml
# Summary of the method: as §1
row,Structure (SMILES),MIC
1,O=C(NNC(=O)[C@@H]1CC[C@@H]2CN1C(=O)N2OS(=O)(=O)O)[C@@H]1CCNC1,≤ 0.12 µg/mL

# Test system: Escherichia coli
# Assay: Synergistic antibacterial activity against Escherichia coli DH10B transfected with pBC SK (-) KPC-2 assessed as meropenem MIC at 8 ug/ml by broth microdilution method
# Format: functional
# Conditions: dose 8 µg/ml
row,Structure (SMILES),MIC
1,O=C(NNC(=O)[C@@H]1CC[C@@H]2CN1C(=O)N2OS(=O)(=O)O)[C@@H]1CCNC1,≤ 0.12 µg/mL

# Test system: Klebsiella pneumoniae
# Assay: Synergistic antibacterial activity against Klebsiella pneumoniae 660/1568 producing KPC-3 assessed as cefepime MIC at 4 ug/ml by broth microdilution method
# Format: functional
# Conditions: dose 4 µg/ml
# Summary of the method: as §1
row,Structure (SMILES),MIC
1,O=C(NNC(=O)[C@@H]1CC[C@@H]2CN1C(=O)N2OS(=O)(=O)O)[C@@H]1CCNC1,≤ 0.12 µg/mL
